Source: PubChem BioAssay
MEKK2mut PB1 HTS: MEK5 binding signal on mutant MEKK2 PB1, primary screen, biochemical, multiplex bead flow cytometry, Alexa488-MEK5; Alexa488-MEK5 binding to MEKK2 mutant; percent response, % at 10 µM; 290,000 compounds, 0.35% hits; in the data active = percent response above about 24%, passing the limit was not always enough
UCH37 DUB inh: inhibitors of human UCH37 deubiquitinase, primary screen, biochemical, Ub-AMC cleavage, fluorescence | AID 588478, 2011 | inhibition, % (concentration not given with the values) | Ubiquitin carboxyl-terminal hydrolase isozyme L5 (Homo sapiens), Q9Y5K5 | purified proteasome/UCH37 | 330,000 compounds, 0.33% hits;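 active = mean inhibition over replicate wells above about 20%, limit read from the data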;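 also: 0% = compound-free wells with enzyme and 100% = wells lacking proteasome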
Target sequence (Q9Y5K5 whole entry, looked up): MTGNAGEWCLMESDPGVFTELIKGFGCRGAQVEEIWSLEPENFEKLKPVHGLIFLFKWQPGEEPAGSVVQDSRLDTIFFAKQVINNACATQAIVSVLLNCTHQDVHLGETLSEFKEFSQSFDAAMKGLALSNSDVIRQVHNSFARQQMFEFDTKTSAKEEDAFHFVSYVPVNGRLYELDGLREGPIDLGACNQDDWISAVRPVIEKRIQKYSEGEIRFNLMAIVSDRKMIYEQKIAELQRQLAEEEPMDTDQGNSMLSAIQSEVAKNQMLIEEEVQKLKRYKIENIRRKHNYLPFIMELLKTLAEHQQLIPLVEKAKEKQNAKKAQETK
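System: Proteasome-associated human UCH37 deubiquitinase; Input: 0.15 nM proteasome in added enzyme buffer; Also added: Ub-AMC substrate from 1 µM stock; Incubation: 30 min compound-proteasome preincubation then 25 min substrate reaction, room temperature; Detection: fluorescence, ex 355 nm, em 460 nm; Read-out: % inhibition of Ub-AMC cleavage fluorescence; Benchmarks: no-proteasome and no-compound wells.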
Apaf1 inhib: inhibitors of human Apaf-1 apoptosome, primary screen, biochemical, DEVD-Rh110 fluorescence, uHTS. reconstituted apoptosome caspase-3 activity. 330,000 compounds, 0.71% hits. inhibition, % at 20 µM. Apoptotic protease-activating factor 1 (Homo sapiens), O14727; active = inhibition of at least 40% at 20 µM;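 also: plate controls were DMSO wells for no effect and DEVD-CHO caspase inhibitor wells for full effect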
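Material: reconstituted apoptosome with Apaf-1, cytochrome c, caspase-9, procaspase-3, dATP; medium: pH 7.5 Hepes buffer with CHAPS, BSA, DTT; also added: cytochrome c and DEVD-Rh110 substrate; timing: 30 min plus 50 min, RT; signal: Rh110 fluorescence intensity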
MEKK3 PB1 HTS: modulators of MEKK3-MEK5 PB1 binding, primary screen, biochemical, wildtype MEKK3, multiplex bead flow cytometry, Alexa488-MEK5 | bead-based flow cytometry, Alexa488-MEK5 binding to MEKK3; actives lie on both sides; 0 = blocked by unlabeled MEK5, 100 = vehicle | binding response (% of control), % at 10 µM | 290,000 compounds, 1.4% hits;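 active = binding response more than 3 SD above or below the average of its plate-row segment, actives on both sides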;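 also: Alexa488 bead fluorescence after subtracting the streptavidin-only scavenger bead signal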
MEKK2 WT-MEK5: modulators of MEK5 binding to wildtype MEKK2, primary screen, biochemical, multiplex bead flow cytometry, Alexa488-MEK5. 290,000 compounds, 1.1% hits. binding response (% of control), % at 10 µM. Mitogen-activated protein kinase kinase kinase 2 (Homo sapiens), Q9Y2U5. Alexa488-MEK5 binding to MEKK2 WT; actives lie on both sides; in the data active = binding response below about 67% or above about 130%
UBC13 inh: UBC13 polyubiquitin chain formation inhibitors, primary screen, biochemical, TR-FRET, uHTS; Ubiquitin-conjugating enzyme E2 N (Homo sapiens), P61088; inhibition, % at 20 µM; 330,000 compounds, 0.47% hits; AID 485273, 2010; in the data active = inhibition above about 45%, passing the limit was not always enough
Target sequence (P61088 whole entry, looked up): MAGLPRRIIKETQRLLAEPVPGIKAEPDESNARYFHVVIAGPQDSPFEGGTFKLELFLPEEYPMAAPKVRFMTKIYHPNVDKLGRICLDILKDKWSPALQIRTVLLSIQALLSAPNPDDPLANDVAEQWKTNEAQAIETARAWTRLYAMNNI
MEKK2wt confirm: modulators of MEK5 binding to wildtype MEKK2, confirmation, biochemical, single concentration, multiplex bead flow cytometry | 5,900 compounds, 2.4% hits | Alexa488-MEK5 binding to MEKK2 WT; actives lie on both sides | binding response (% of control), % at 10 µM | shares compounds with MEKK3 PB1 HTS; in the data active = binding response below about 16% or above about 210%; inactive = in between
MEKK2mut confirm: mutant MEKK2 PB1-MEK5 binding signal retest – biochemical, single concentration, multiplex bead flow cytometry, confirmation. shares compounds with MEKK3 PB1 HTS. Alexa488-MEK5 binding to MEKK2 mutant. percent response, % at 10 µM. 5,900 compounds, 2% hits; in the data active = percent response mostly above about 71%, no sharp cut-off; inactive = mostly below about 38%;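 also: higher means compound restores mutant binding toward wildtype level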
MEKK3 confirm: MEKK3 wild-type PB1 binding to MEK5, inhibitors, confirmation, biochemical, bead multiplex flow cytometry, single concentration, wildtype; shares compounds with MEKK3 PB1 HTS; Alexa488-MEK5 binding to MEKK3; hits give low values; binding response (% of control), % at 10 µM; 5,900 compounds, 1.8% hits;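 active = binding response below 72% of control, or above a set upper limit, though filed actives all read lower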;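 also: 100% = DMSO only wells and 0% = binding blocked by excess unlabeled MEK5; lower values mean stronger disruption of MEK5 binding to MEKK3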
Active calls of the source: *; nt = no result shown; [ ] = another dose, or the depositor's remark. A selection: hits, their analogues and other compounds. The true share with any hit is near 3%.

SMILES | MEKK2mut PB1 HTS | UCH37 DUB inh | Apaf1 inhib | MEKK3 PB1 HTS | MEKK2 WT-MEK5 | UBC13 inh | MEKK2wt confirm | MEKK2mut confirm | MEKK3 confirm
C/C=C(\C)C(=O)NCCN1C2=NC[C@@H](C)N2C[C@@H]1Cc1ccc(OC)cc1 | 17 | 4 | 6 | 105 | 118 | 4 | nt | nt | nt
Cc1ccc(/C=N/NC(=O)c2cccs2)o1 | 1 | nt | 0 | 128* | 110 | -17 | 104 | 8 | 103
Cc1ccc(S(=O)(=O)N(CC(=O)N2CCc3ccccc3C2)c2ccc(Cl)c(Cl)c2)cc1 | 1 | 3 | 29 | 146* | 111 | -5 | 99 | 6 | 106
Cc1cc(C2=NNC(=NCCc3ccccc3)SC2)c(C)n1CC1CCCO1 (stereo not given) | 24 | 2 | 8 | 105 | 150* | 0 | 135 | 27 | 100
CCOC(=O)C(C)OC(=O)C1=C(C)NC(=O)NC1c1ccc2c(c1)OCO2 (stereo not given) | 11 | 4 | 4 | 106 | 111 | -5 | nt | nt | nt
COc1ccccc1-n1c(CNC(=O)c2cccc([N+](=O)[O-])c2C)n[nH]c1=S | -33 | -1 | 4 | 26*[inhibitor] | 36*[inhibitor] | 4 | 96 | 1 | 98
CC(C)(C)c1ccc(NC(=O)c2c(F)cccc2Cl)cc1 | -61 | 7 | 2 | 47*[inhibitor] | 34*[inhibitor] | -4 | 105 | 5 | 105
COc1cccc(CNCCc2c[nH]c3ccccc23)c1OCc1ccc(F)cc1 | 39* | 0 | 11 | 111 | 165* | 36 | 131 | 22 | 101
O=C(c1ccc(Cl)cc1)[C@@H]1[C@@H]2C(=O)N(c3cccc4ccccc34)C(=O)[C@@H]2C2c3ccccc3C=NN21 (stereo not given in full) | 1 | 1 | 8 | 153* | 109 | 9 | 101 | -8 | 100
CCC1(CC)C(=O)C2=C3C1[C@H](C(=O)OC)CC(C(=O)OC)C[C@H]3n1c(=O)n(-c3ccccc3)c(=O)n1[C@H]2C (stereo not given in full) | -4 | 2 | 23 | 80*[inhibitor] | 86 | -5 | 96 | 1 | 97
Clc1ccc(/C=N/Nc2ccccn2)cc1 | 0 | nt | -2 | 128* | 111 | -9 | 104 | 5 | 101
COc1ccccc1N1CCN(CCCCNC(=O)c2ccc3ccccc3c2)CC1 | nt | 3 | 6 | nt | nt | 22 | nt | nt | nt
CCCN1C(=O)/C(=C\C=C2/Sc3ccccc3N2CCO)SC1=S | -17 | 12 | 6 | 68*[inhibitor] | 33*[inhibitor] | -93 | 90 | -8 | 96
CC(=O)Nc1nc(SCC(=O)NCC2CCCO2)[nH]c(=O)c1NC(=O)c1cccs1 (stereo not given) | 9 | 1 | -12 | 103 | 106 | 2 | nt | nt | nt
O=c1[nH]c2cc3c(cc2cc1CN(Cc1ccc2c(c1)OCO2)Cc1nnnn1CC1CCCO1)OCO3 (stereo not given) | 3 | -82 | 12 | 98 | 102 | 4 | nt | nt | nt
C=CCn1c(=S)sc2c(=O)[nH]cnc21 | 26 | 6 | -6 | 133* | 128 | -7 | 103 | 8 | 107
CC(Oc1ccc(C(=O)NCCc2ccccc2)cc1)C(=O)O (stereo not given) | -1 | -1 | -7 | 106 | 99 | 7 | nt | nt | nt
O=C(Cc1cccs1)N/N=C/C=C\c1ccccc1[N+](=O)[O-] | -2 | nt | 14 | 110 | 100 | 7 | nt | nt | nt
Cc1ccc2[nH]c(=O)c(C(c3nnnn3Cc3ccccc3)N3CCc4ccccc43)cc2c1 (stereo not given) | -10 | 0 | 29 | 95 | 87 | 5 | nt | nt | nt
